Columns and labels:
Leishmania donovani [1] = assay: Inhibitory concentration against Leishmania donovani axenic amastigotes was determined in vitro; assay type: functional, organism-based
Trypanosoma brucei = assay: microbe, parasite or virus in culture; assay type: functional, organism-based
J774 = assay: In vitro cytotoxicity against mouse J774 macrophages.; assay type: functional, cell-based
Mus musculus [2] = assay: Tested against Trypanosoma brucei strain ST1B 795 in mice as cured to tested at 20 mg/kg/day administered intraperitoneally; 0/4; assay type: functional; conditions: route intraperitoneal
Mus musculus [3] = assay: Average survival time for mice infected with Trypanosoma brucei ST1B 795 when treated with 20 mg/kg administered intraperitoneally; assay type: functional; conditions: route intraperitoneal
Outline: (§1)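 Female NMRI mice (20-25 g) were infected ip with 10⁴ T. b. brucei STIB 795 bloodstream forms and randomly assigned to groups of four. Starting 4 days after infection, 20 mg/kg was given ip for 4 consecutive days. Vehicle was DMSO diluted with water, with final DMSO below 10%. Day of death was recorded for each mouse.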

[4] = Tested for toxicity against mice by intraperitoneal administration; No signs of toxicity; conditions: mouse, in vivo, ip
[5] = Inhibition of Leishmanial tubulin assembly; design: species or system Leishmania donovani
Outline: (§2)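 Leishmanial tubulin turbidity assay. Compounds added in 50% DMSO. Assembly started on ice by adding cold GTP in 25% DMSO. Turbidity followed at 351 nm while warming to 30 °C. Single-concentration tests run at 10 µM.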

Leishmania donovani [6] = assay: Inhibition percentage of Leishmanial tubulin assembly at a concentration of 10 uM.; outline: as §2
Tubulin (Sus scrofa) = Tubulin (Sus scrofa) (UniProt P02554+P02550); assay: Inhibition of porcine brain tubulin assembly at 40 uM
Chain of Tubulin (Sus scrofa) (P02550 whole entry, looked up): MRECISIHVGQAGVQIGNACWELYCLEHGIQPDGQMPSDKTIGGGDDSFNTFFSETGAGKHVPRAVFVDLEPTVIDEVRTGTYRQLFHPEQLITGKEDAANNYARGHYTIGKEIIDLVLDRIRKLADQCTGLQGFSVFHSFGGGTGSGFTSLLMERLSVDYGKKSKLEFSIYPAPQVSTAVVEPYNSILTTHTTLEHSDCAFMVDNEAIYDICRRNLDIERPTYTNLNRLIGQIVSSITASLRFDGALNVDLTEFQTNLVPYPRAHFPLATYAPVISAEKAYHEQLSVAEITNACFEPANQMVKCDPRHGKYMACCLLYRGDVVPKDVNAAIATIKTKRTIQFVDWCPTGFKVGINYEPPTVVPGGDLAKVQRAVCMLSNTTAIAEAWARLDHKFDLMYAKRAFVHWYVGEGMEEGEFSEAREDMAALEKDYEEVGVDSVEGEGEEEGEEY
Chain of Tubulin (Sus scrofa) (P02554 whole entry, looked up): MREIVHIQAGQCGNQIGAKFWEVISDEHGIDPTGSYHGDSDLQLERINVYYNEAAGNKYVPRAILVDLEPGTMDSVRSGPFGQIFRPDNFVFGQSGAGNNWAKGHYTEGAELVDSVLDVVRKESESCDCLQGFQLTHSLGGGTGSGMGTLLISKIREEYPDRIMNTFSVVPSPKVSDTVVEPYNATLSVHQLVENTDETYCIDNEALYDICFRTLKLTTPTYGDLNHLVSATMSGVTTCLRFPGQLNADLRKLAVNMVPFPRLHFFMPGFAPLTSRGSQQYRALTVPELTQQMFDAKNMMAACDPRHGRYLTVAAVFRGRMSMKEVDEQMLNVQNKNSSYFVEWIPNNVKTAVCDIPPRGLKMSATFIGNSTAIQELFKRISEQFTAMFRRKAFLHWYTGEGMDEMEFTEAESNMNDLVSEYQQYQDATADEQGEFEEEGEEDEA
Outline: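 Porcine brain tubulin purified by DEAE-Sepharose and a warm assembly cycle. Compound at 40 µM added in 100% DMSO. Assembly started on ice with cold GTP in water. Turbidity read at 351 nm while warming to 37 °C. Percent inhibition determined.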

PC-3 = assay: In vitro cytotoxicity against mouse PC3 prostate cancer cell line.; assay type: functional, cell-based; conditions: Homo sapiens
[7] = test system: Tubulin (Leishmania donovani); assay: Inhibition percentage of Leishmanial tubulin assembly at a concentration of 10 uM
Mus musculus [8] = assay: Average survival time for mice infected with Trypanosoma brucei ST1B 795 when treated with 20 mg/kg administered i.p.; assay type: functional; conditions: route intraperitoneal; outline: as §1

Row | Compound | IC50 (Leishmania donovani [1]) [µM] | IC50 (Trypanosoma brucei) [µM] | IC50 (J774) [µM] | inhibition (Leishmania donovani [6]) [%] | inhibition (Tubulin (Sus scrofa)) [%] | IC50 (PC-3) [µM] | other results
1 | CCCN(CCC)c1c([N+](=O)[O-])cc(S(=O)(=O)NC2CC2)cc1[N+](=O)[O-] | 43 | 3.4 | – | – | – | – | –
2 | CCCN(CCC)c1c([N+](=O)[O-])cc(S(=O)(=O)Nc2ccccn2)cc1[N+](=O)[O-] | 60 | 9.2 | 45 | – | – | – | –
3 | CCCCN(CCCC)c1c([N+](=O)[O-])cc(S(=O)(=O)Nc2ccccc2)cc1[N+](=O)[O-] | 2.6 | 0.12 | 12 | 104 | < 20 | 13 | Activity (Mus musculus [2]): 0; Survival (Mus musculus [3]): 8 days; Dose [4]: 20 mg/kg; IC50 [5]: 6.9 µM
4 | CCCCNS(=O)(=O)c1cc([N+](=O)[O-])c(N(CCC)CCC)c([N+](=O)[O-])c1 | 50 | 12 | – | – | < 20 | – | –
5 | Cc1ccc(C(=O)Nc2ccc(S(=O)(=O)O)c3cc(S(=O)(=O)O)cc(S(=O)(=O)O)c23)cc1NC(=O)c1cccc(NC(=O)Nc2cccc(C(=O)Nc3cc(C(=O)Nc4ccc(S(=O)(=O)O)c5cc(S(=O)(=O)O)cc(S(=O)(=O)O)c45)ccc3C)c2)c1 [SURAMIN] | – | 0.21 | – | – | – | – | –
6 | CCCN(CCC)c1c([N+](=O)[O-])cc(S(=O)(=O)Nc2cccc(OC)c2)cc1[N+](=O)[O-] | 8.1 | 1.3 | 25 | 39 | < 20 | 36 | –
7 | CCCN(CCC)c1c([N+](=O)[O-])cc(S(N)(=O)=O)cc1[N+](=O)[O-] [ORYZALIN] | 65 | 12 | 44 | – | – | 56 | –
8 | CCCCCNS(=O)(=O)c1cc([N+](=O)[O-])c(N(CCC)CCC)c([N+](=O)[O-])c1 | 43 | 17 | – | – | – | – | –
9 | CCCN(CCC)c1c([N+](=O)[O-])cc(S(=O)(=O)Nc2ccc(OC)cc2)cc1[N+](=O)[O-] | 32 | 19 | 15 | < 20 | < 20 | 31 | Activity (Mus musculus [2]): 0; Dose [4]: No signs of toxicity
10 | CCCN(CCC)c1c([N+](=O)[O-])cc(S(=O)(=O)N(CC)CC)cc1[N+](=O)[O-] | 27 | 8.3 | – | – | – | – | –
11 | N=C(N)c1ccc(OCCCCCOc2ccc(C(=N)N)cc2)cc1 [PENTAMIDINE] | – | 0.013 | – | – | – | – | –
12 | CCCN(CCC)c1c([N+](=O)[O-])cc(S(=O)(=O)NC2CCCC2)cc1[N+](=O)[O-] | 50 | 11 | – | – | – | – | Activity (Mus musculus [2]): 0; Dose [4]: No signs of toxicity; inhibition [7]: < 20%
13 | CCCN(CCC)c1c([N+](=O)[O-])cc(S(=O)(=O)Nc2ccccc2)cc1[N+](=O)[O-] | 5 | 0.41 | 28 | 89 | 14 | 31 | Activity (Mus musculus [2]): 0; Survival (Mus musculus [8]): 8 days; Dose [4]: 20 mg/kg; IC50 [5]: 6.7 µM
14 | CCCN(CCC)c1c([N+](=O)[O-])cc(S(=O)(=O)N(C)C)cc1[N+](=O)[O-] | > 100 | 5.8 | – | – | – | – | –
15 | CCCCN(CCCC)S(=O)(=O)c1cc([N+](=O)[O-])c(N(CCC)CCC)c([N+](=O)[O-])c1 | 48 | 38 | – | – | – | – | –
16 | CCCCCCN(CCCCCC)S(=O)(=O)c1cc([N+](=O)[O-])c(N(CCC)CCC)c([N+](=O)[O-])c1 | > 100 | > 50 | – | – | – | – | –
17 | CCCN(CCC)c1c([N+](=O)[O-])cc(S(=O)(=O)Nc2ccc(C)cc2)cc1[N+](=O)[O-] | 32 | 13 | 11 | < 20 | < 20 | 21 | –

Row | Compound | IC50 (Leishmania donovani [1]) [µM] | IC50 (Trypanosoma brucei) [µM] | IC50 (J774) [µM] | inhibition (Leishmania donovani [6]) [%] | inhibition (Tubulin (Sus scrofa)) [%] | IC50 (PC-3) [µM] | other results
18 | CCCN(CCC)c1c([N+](=O)[O-])cc(S(=O)(=O)Nc2cccc(C)c2)cc1[N+](=O)[O-] | 23 | 1.9 | 16 | < 20 | < 20 | 25 | –
19 | CCCN(CCC)c1c([N+](=O)[O-])cc(S(=O)(=O)N(CCC)CCC)cc1[N+](=O)[O-] | 55 | 17 | – | – | – | – | –
20 | CCCN(CCC)c1c([N+](=O)[O-])cc(S(=O)(=O)NC(C)C)cc1[N+](=O)[O-] | > 100 | 4.1 | – | – | – | – | –
21 | CCCN(CCC)c1c([N+](=O)[O-])cc(S(=O)(=O)Nc2ccc(Cl)c(Cl)c2)cc1[N+](=O)[O-] | 5 | 7.9 | 7.2 | < 20 | < 20 | 15 | –
22 | CCCN(CCC)c1c([N+](=O)[O-])cc(S(=O)(=O)N(c2ccccc2)c2ccccc2)cc1[N+](=O)[O-] | > 100 | 7 | > 100 | – | – | > 100 | –
23 | CCCCCCNS(=O)(=O)c1cc([N+](=O)[O-])c(N(CCC)CCC)c([N+](=O)[O-])c1 | 26 | 15 | – | – | – | – | –
24 | CCCNS(=O)(=O)c1cc([N+](=O)[O-])c(N(CCC)CCC)c([N+](=O)[O-])c1 | 54 | 8.9 | – | < 20 | – | – | –
25 | CCCN(CCC)c1c([N+](=O)[O-])cc(S(=O)(=O)N2CCCC2)cc1[N+](=O)[O-] | 47 | 6.5 | – | – | – | – | –
26 | COc1cc2cc(c1Cl)N(C)C(=O)C[C@H](OC(=O)C(C)C)[C@]1(C)O[C@@H]1[C@H](C)[C@@H]1C[C@@](O)(NC(=O)O1)[C@H](OC)/C=C/C=C(\C)C2 [ANSAMITOCIN P3] | – | – | 0.00047 | – | – | 6e-05 | –
27 | CCN(CC)c1c([N+](=O)[O-])cc(S(=O)(=O)Nc2ccccc2)cc1[N+](=O)[O-] | 11 | 2.8 | 48 | < 20 | < 20 | 56 | –
28 | CCCN(CCC)c1c([N+](=O)[O-])cc(S(=O)(=O)Nc2cccc(Cl)c2)cc1[N+](=O)[O-] | 5.5 | 2.1 | 8.7 | 57 | < 20 | 18 | –
29 | CCCN(CCC)c1c([N+](=O)[O-])cc(S(=O)(=O)Nc2ccc(Cl)cc2)cc1[N+](=O)[O-] | 13 | 13 | 10 | < 20 | < 20 | 16 | –
30 | CCCN(CCC)c1c([N+](=O)[O-])cc(S(=O)(=O)N(C)c2ccccc2)cc1[N+](=O)[O-] | 21 | 1 | 11 | < 20 | – | > 100 | –
31 | CCCN(CCC)c1c([N+](=O)[O-])cc(S(=O)(=O)N2CCOCC2)cc1[N+](=O)[O-] | > 100 | > 100 | – | – | – | – | –
32 | CCCN(CCC)c1c([N+](=O)[O-])cc(S(=O)(=O)Nc2cc(Cl)cc(Cl)c2)cc1[N+](=O)[O-] | 3.7 | 8 | 5.1 | 102 | < 20 | 11 | IC50 [5]: 5.8 µM
33 | CCCN(CCC)c1c([N+](=O)[O-])cc(S(=O)(=O)NC)cc1[N+](=O)[O-] | > 100 | 5.3 | – | < 20 | < 20 | – | –
34 | CCCN(CCC)c1c([N+](=O)[O-])cc(S(=O)(=O)NCC)cc1[N+](=O)[O-] | > 100 | 5.4 | – | – | – | – | –
